Experiment [1] addresses T1, Kinesin-like protein KIF3C (Homo sapiens) (UniProt O14782).
T1 sequence (whole entry): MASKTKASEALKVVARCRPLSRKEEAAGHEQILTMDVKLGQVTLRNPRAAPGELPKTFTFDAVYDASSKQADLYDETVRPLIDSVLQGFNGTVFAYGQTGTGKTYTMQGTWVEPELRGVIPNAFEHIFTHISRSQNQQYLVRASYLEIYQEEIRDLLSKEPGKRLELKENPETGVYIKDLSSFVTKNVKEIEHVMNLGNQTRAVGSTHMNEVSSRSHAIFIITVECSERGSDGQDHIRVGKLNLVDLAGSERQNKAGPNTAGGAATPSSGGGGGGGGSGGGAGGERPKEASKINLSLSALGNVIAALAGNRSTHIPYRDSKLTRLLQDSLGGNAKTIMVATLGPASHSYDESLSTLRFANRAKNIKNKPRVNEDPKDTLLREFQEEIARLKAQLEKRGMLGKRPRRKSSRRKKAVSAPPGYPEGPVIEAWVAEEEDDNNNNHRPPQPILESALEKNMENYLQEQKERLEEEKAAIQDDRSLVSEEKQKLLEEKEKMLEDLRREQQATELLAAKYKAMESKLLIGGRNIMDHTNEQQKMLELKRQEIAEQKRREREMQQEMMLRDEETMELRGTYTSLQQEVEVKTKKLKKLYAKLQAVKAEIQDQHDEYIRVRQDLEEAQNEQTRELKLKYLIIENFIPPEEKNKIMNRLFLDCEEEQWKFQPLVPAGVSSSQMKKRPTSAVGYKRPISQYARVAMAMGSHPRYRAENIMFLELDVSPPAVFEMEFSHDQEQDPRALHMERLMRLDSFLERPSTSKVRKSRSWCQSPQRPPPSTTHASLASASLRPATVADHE
The experiment is described as follows: Inhibition of porcine brain microtubule-stimulated human recombinant GST-tagged KIF3C ATPase activity at 15 uM by microplate reader in presence of Mg2+ ATP relative to control. In short, it runs like this: (§1)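 Each kinesin motor domain was tested against MT-stimulated ATPase at 22 °C in triplicate, with compounds at 15 µM. Buffer was 7.5 mM PIPES-NaOH pH 7.0 with MgCl2, Taxol, ELIPA reagents and 1.25 mg/mL MTs. Reactions were started with 1 mM Mg2+ATP and read kinetically at 360 nm. Monastrol and AMP-PNP (1 mM) were the controls.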

For experiment [2], the target named is T2, Kinesin-1 heavy chain (Homo sapiens) (UniProt P33176).
T2 sequence (whole entry): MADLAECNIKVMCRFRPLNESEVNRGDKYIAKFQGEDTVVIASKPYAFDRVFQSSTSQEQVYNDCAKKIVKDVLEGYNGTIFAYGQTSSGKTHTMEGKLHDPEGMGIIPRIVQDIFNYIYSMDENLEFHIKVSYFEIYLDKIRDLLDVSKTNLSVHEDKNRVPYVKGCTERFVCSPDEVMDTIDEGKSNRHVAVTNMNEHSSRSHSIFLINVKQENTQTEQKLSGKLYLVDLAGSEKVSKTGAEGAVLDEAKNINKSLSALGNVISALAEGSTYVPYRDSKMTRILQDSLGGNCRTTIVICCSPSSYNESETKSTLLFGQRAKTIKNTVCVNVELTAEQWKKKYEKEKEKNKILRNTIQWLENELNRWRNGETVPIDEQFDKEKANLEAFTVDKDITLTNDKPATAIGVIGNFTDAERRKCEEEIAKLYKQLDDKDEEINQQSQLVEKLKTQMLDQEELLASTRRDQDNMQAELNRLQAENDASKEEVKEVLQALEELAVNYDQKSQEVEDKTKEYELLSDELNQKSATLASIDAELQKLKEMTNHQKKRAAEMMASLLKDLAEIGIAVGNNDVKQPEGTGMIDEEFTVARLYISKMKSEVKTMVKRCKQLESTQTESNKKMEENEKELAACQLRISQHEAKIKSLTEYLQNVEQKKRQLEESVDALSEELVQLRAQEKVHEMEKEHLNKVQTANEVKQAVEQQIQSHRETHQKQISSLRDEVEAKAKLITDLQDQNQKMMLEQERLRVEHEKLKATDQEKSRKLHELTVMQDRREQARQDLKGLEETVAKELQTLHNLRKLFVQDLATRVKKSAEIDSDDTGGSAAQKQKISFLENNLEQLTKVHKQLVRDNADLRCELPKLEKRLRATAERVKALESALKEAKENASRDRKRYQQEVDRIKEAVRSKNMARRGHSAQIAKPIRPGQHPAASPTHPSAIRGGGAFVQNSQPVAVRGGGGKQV
The experiment is described as follows: Inhibition of porcine brain microtubule-stimulated human recombinant GST-tagged Kif5B ATPase activity at 15 uM by microplate reader in presence of Mg2+ ATP relative to control. In short, it runs like this:
as §1

The values that follow come from ChEMBL document CHEMBL3751740, “New MKLP-2 inhibitors in the paprotrain series: Design, synthesis and biological evaluations” (Bioorg Med Chem, 2016).

As to `COc1cccc2[nH]cc(/C(C#N)=C/c3cccnc3)c12`, the inhibition in experiment [1] and in experiment [2] was below 20% in each case.
Turning to `COc1ccc2[nH]cc(/C(C#N)=C/c3cccnc3)c2c1`, the inhibition in experiment [1] and in experiment [2] was below 20% throughout.
On to `N#C/C(=C\c1ccc2c(c1)OCO2)c1c[nH]c2ccccc12`, for which the inhibition in experiment [1] and in experiment [2] was below 20% each time.
As for `N#C/C(=C\c1cccnc1)c1c[nH]c2ccc(OCc3ccccc3)cc12`, the inhibition in experiment [1] and in experiment [2] was below 20% each time.
On to `COc1ccc2c(/C(C#N)=C/c3cccnc3)c[nH]c2c1`, for which the inhibition in experiment [1] and in experiment [2] was below 20% throughout.
Consider `CCOC(=O)C1=C(C)NC(=S)NC1c1cccc(O)c1` (configuration not stated), for which the inhibition in experiment [1] and in experiment [2] was below 20% in each case.
